Test results: ChEMBL document CHEMBL3769316, “Discovery of novel heteroarylmethylcarbamodithioates as potent anticancer agents: Synthesis, structure-activity relationship analysis and biological evaluation” (Eur J Med Chem, 2016)
Active and inactive are the calls of the source. The calls are words filed in the database; no cut-off is given here.

What was measured:
PC-3 [1] = test: Induction of cell cycle arrest in human PC3 cells assessed as accumulation at S phase at 2 uM after 24 hrs by propidium iodide staining-based flow cytometry (reference value: 37.86%); assay type: functional
Bel-7402 [2] = test: Induction of apoptosis in human Bel7402 cells assessed as increase in early apoptotic cells after 48 hrs by annexin V-FITC/propidium iodide staining-based flow cytometry; assay type: functional, cell-based
Summary of the method: (§1)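 After 48 h exposure to graded concentrations, both floating and adherent cells were collected into binding buffer. They were stained with Annexin V-FITC plus PI for 15 min in the dark and analysed immediately by flow cytometry. Annexin V+/PI− cells were counted as early apoptotic and Annexin V+/PI+ cells as late apoptotic.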

MDA-MB-468 = test: Cytotoxicity against human MDA-MB-468 cells after 72 hrs by alamar blue assay; assay type: functional, cell-based; settings: MDA-MB-468, 72 h
Summary of the method: (§2)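 Cells seeded and cultured overnight, then exposed to compound at varying concentrations for 72 h. Cells were then incubated 2-4 h in medium containing 10% Alamar blue, and fluorescence was read at ex 530/em 590 nm. Dose-response curves used at least five concentrations, and IC50 (50% growth inhibition) was taken from these curves. Culture was at 37 °C.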

PC-3 [3] = test: Induction of mitotic arrest in human PC3 cells assessed as increase in supernumerary centrosome formation at 2 uM after 6 hrs using DAPI staining by immunofluorescence-based laser scanning confocal microscopy; assay type: functional, cell-based
Summary of the method: (§3)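 PC-3 cells on confocal dishes were exposed 6 h to compound (2 µM) or taxol (40 nM), then fixed in 4% paraformaldehyde overnight at 4 °C and blocked. They were stained overnight at 4 °C with anti-β-tubulin and anti-γ-tubulin (1:100 each), then 1 h with Alexa Fluor 488/647 secondaries, and co-stained for DNA. Spindles and centrosomes were imaged by confocal microscopy.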

Bel-7402 [4] = test: Induction of cell cycle arrest in human Bel7402 cells assessed as accumulation at G2/M phase at 2 uM after 24 hrs by propidium iodide staining-based flow cytometry (reference value: 16%); assay type: functional
Bel-7402 [5] = test: Induction of cell cycle arrest in human Bel7402 cells assessed as accumulation at S phase at 2 uM after 24 hrs by propidium iodide staining-based flow cytometry (reference value: 47.24%); assay type: functional
SK-BR-3 = test: Cytotoxicity against human SK-BR-3 cells after 72 hrs by alamar blue assay; assay type: functional, cell-based; settings: SK-BR-3, 72 h; summary of the method: as §2
PC-3 [6] = test: Induction of cell cycle arrest in human PC3 cells assessed as accumulation at G0/G1 phase at 2 uM after 24 hrs by propidium iodide staining-based flow cytometry (reference value: 42.23%); assay type: functional
[7] = Cytotoxicity against human PC3 cells after 72 hrs by alamar blue assay; assay type: functional, cell-based; settings: PC-3, 72 h
Summary of the method: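 PC-3 cells were grown at 37 °C, 5% CO₂ in F-12K with 10% FBS, penicillin and streptomycin. They were seeded overnight and treated with at least five concentrations for 72 h. Alamar blue (10% in medium) was added for 2-4 h, and fluorescence was read at 530/590 nm. IC50 was taken from the dose-response curves.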

PC-3 [8] = test: Induction of mitotic arrest in human PC3 cells assessed as increase in multipolar spindle formation at 2 uM after 6 hrs using DAPI staining by immunofluorescence-based laser scanning confocal microscopy; assay type: functional, cell-based; summary of the method: as §3
[9] = Cytotoxicity against human LO2 cells after 72 hrs by alamar blue assay; assay type: cell-based; settings: L02, 72 h; summary of the method: as §2
PC-3 [10] = test: Induction of mitotic arrest in human PC3 cells assessed as increase in histone H3 phosphorylation at Ser10 at 0.5 to 4 uM after 24 hrs by Western blot method; assay type: functional, cell-based
Summary of the method: (§4)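 PC-3 cells were treated 24 h with compound (0.5-4 µM) or taxol (40 nM) as positive control, then lysed in RIPA with PMSF and protease inhibitors. Lysates were run on SDS-PAGE and transferred to PVDF, which was blocked with 5% milk for 1 h. Membranes were probed overnight at 4 °C for MPM-2 (1:1000), phospho-H3 (1:600) or β-actin (1:1000), followed by HRP secondary and chemiluminescence.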

PC-3 [11] = test: Induction of apoptosis in human PC3 cells assessed as chromatin condensation at 0.5 to 2 uM after 48 hrs by Hoechst 33342 staining-based fluorescence microscopy; assay type: functional, cell-based
Summary of the method: (§5)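 Cells were treated with graded concentrations for 48 h, washed with PBS and fixed in 4% paraformaldehyde for 15 min. They were then stained with Hoechst 33342 (10 µg/ml in PBS) for 10 min at room temperature. Nuclear morphology and chromatin condensation were imaged by fluorescence microscopy under UV illumination.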

Bel-7402 [12] = test: Induction of apoptosis in human Bel7402 cells assessed as increase in late apoptotic cells after 48 hrs by annexin V-FITC/propidium iodide staining-based flow cytometry; assay type: functional, cell-based; summary of the method: as §1
PC-3 [13] = test: Induction of apoptosis in human PC3 cells assessed as increase in early apoptotic cells after 48 hrs by annexin V-FITC/propidium iodide staining-based flow cytometry; assay type: functional, cell-based; summary of the method: as §1
Bel-7402 [14] = test: Induction of apoptosis in human Bel7402 cells assessed as chromatin condensation at 1 to 4 uM after 48 hrs by Hoechst 33342 staining-based fluorescence microscopy; assay type: functional, cell-based; summary of the method: as §5
NCI-H1299 = test: Cytotoxicity against human NCI-H1299 cells after 72 hrs by alamar blue assay; assay type: functional, cell-based; settings: NCI-H1299, 72 h; summary of the method: as §2
Bel-7402 [15] = test: Induction of cell cycle arrest in human Bel7402 cells assessed as accumulation at G0/G1 phase at 2 uM after 24 hrs by propidium iodide staining-based flow cytometry (reference value: 36.76%); assay type: functional
[16] = Cytotoxicity against human HCT116 cells after 72 hrs by alamar blue assay; assay type: functional, cell-based; settings: HCT-116, 72 h; summary of the method: as §2
[17] = Cytotoxicity against HEK293T cells after 72 hrs by alamar blue assay; assay type: cell-based; settings: Homo sapiens, HEK-293T
PC-3 [18] = test: Induction of mitotic arrest in human PC3 cells assessed as increase in MPM-2 level at 0.5 to 4 uM after 24 hrs by Western blot method; assay type: functional, cell-based; summary of the method: as §4
NCI-H460 = test: Cytotoxicity against human NCI-H460 cells after 72 hrs by alamar blue assay; assay type: functional, cell-based; settings: NCI-H460, 72 h; summary of the method: as §2
[19] = Cytotoxicity against human SW620 cells after 72 hrs by alamar blue assay; assay type: functional, cell-based; settings: SW-620, 72 h
Summary of the method: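 SW620 cells were kept at 37 °C in 100% air in Leibovitz's L-15 with 10% FBS, penicillin and streptomycin. After overnight seeding, cells were given at least five concentrations for 72 h. Cells were then incubated 2-4 h with 10% Alamar blue, and fluorescence was read at ex 530/em 590 nm. IC50 was interpolated from the dose-response curves.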

[20] = Cytotoxicity against human Bel7402 cells after 72 hrs by alamar blue assay; assay type: functional, cell-based; settings: Bel-7402, 72 h; summary of the method: as §2
[21] = Cytotoxicity against human HCT8 cells after 72 hrs by alamar blue assay; assay type: functional, cell-based; settings: HCT-8, 72 h; summary of the method: as §2
[22] = Cytotoxicity against human COLO205 cells after 72 hrs by alamar blue assay; assay type: functional, cell-based; settings: COLO 205, 72 h; summary of the method: as §2
[23] = Cytotoxicity against human DU145 cells after 72 hrs by alamar blue assay; assay type: functional, cell-based; settings: DU-145, 72 h; summary of the method: as §2
PC-3 [24] = test: Induction of apoptosis in human PC3 cells assessed as increase in late apoptotic cells after 48 hrs by annexin V-FITC/propidium iodide staining-based flow cytometry; assay type: functional, cell-based; summary of the method: as §1
NCI-H522 = test: Cytotoxicity against human NCI-H522 cells after 72 hrs by alamar blue assay; assay type: functional, cell-based; settings: NCI-H522, 72 h; summary of the method: as §2
PC-3 [25] = test: Induction of cell cycle arrest in human PC3 cells assessed as accumulation at G2/M phase at 2 uM after 24 hrs by propidium iodide staining-based flow cytometry (reference value: 19.9%); assay type: functional

S=C(NCc1cccnc1)SCCc1nnc(-c2ccccc2)o1
Activity (PC-3 [1]): 26.46% | Activity (Bel-7402 [2]): Dose-dependent effect | IC50 (MDA-MB-468): 2.77 µM | Activity (PC-3 [3]): Active | Activity (Bel-7402 [4]): 46.27% | Activity (Bel-7402 [5]): 29.9% | IC50 (SK-BR-3): 0.58 µM | Activity (PC-3 [6]): 22.41% | IC50 [7]: 0.39 µM | Activity (PC-3 [8]): Active | IC50 [9]: 9.67 µM | Activity (PC-3 [10]): Active | Activity (PC-3 [11]): Active | Activity (Bel-7402 [12]): Dose-dependent effect | Activity (PC-3 [13]): Dose-dependent effect | Activity (Bel-7402 [14]): Active | IC50 (NCI-H1299): 1.89 µM | Activity (Bel-7402 [15]): 21.42% | IC50 [16]: 8.21 µM | IC50 [17]: 14.6 µM | Activity (PC-3 [18]): Active | IC50 (NCI-H460): 6.07 µM | IC50 [19]: 3.8 µM | IC50 [20]: 1.23 µM | IC50 [21]: 5.98 µM | IC50 [22]: 7.92 µM | IC50 [23]: 3.34 µM | Activity (PC-3 [24]): Dose-dependent effect | IC50 (NCI-H522): 2.16 µM | Activity (PC-3 [25]): 51.1%
